In brackets after ≈: the same amount, converted by molar mass.
What was measured:
Type in all cases: functional
Pseudomonas aeruginosa = assay: Antibacterial activity against Pseudomonas aeruginosa after 24 hrs by agar diffusion test
Procedure, shortened: (§1)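 Disc diffusion: organism culture swabbed dry onto prepared agar plates; sterile 9.6 mm discs soaked in compound solution (stock 0.5 g in 10 ml DMF), dried and laid on the inoculated surface. Standard antimicrobial disc placed at the plate centre. Incubation at 37 °C for 24 h.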

Candida albicans = assay: Antifungal activity against Candida albicans after 24 hrs by agar diffusion test; procedure, shortened: as §1
Staphylococcus aureus = assay: Antibacterial activity against Staphylococcus aureus after 24 hrs by agar diffusion test; procedure, shortened: as §1
Aspergillus fumigatus [1] = assay: Antifungal activity against Aspergillus fumigatus after 24 hrs by agar diffusion test; procedure, shortened: as §1
Aspergillus fumigatus [2] = assay: Antifungal activity against Aspergillus fumigatus after 72 hrs
Procedure, shortened: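 Microwell growth assay with conidia from 48 h Sabouraud agar cultures, final 5 × 10³ conidia per well. Medium-only and fluconazole-range controls included. Incubated at 23 °C for 72 h with growth checked every 24 h, then read as absorbance at 620 nm. Each concentration run in triplicate and the experiment repeated three times.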

Compound | inhibition zone (IZ) (Pseudomonas aeruginosa) | inhibition zone (IZ) (Candida albicans) | inhibition zone (IZ) (Staphylococcus aureus) | inhibition zone (IZ) (Aspergillus fumigatus [1]) | MIC (Aspergillus fumigatus [2])
Cc1c(C(=O)/C=C/NNC(N)=S)c(C(=O)Nc2ccccc2)nn1-c1ccccc1 | 8 mm/mg | 12 mm/mg | 10 mm/mg | 0 mm/mg | 
Cc1c(-c2ccc(Cl)cc2)nn2c(-c3c(C(=O)Nc4ccccc4)nn(-c4ccccc4)c3C)ccnc12 | 0 mm/mg | 10 mm/mg | 10 mm/mg | 0 mm/mg | 
Cc1c(-c2cc[nH]n2)c(C(=O)Nc2ccccc2)nn1-c1ccccc1 | 13 mm/mg | 12 mm/mg | 13 mm/mg | 0 mm/mg | 
C[C@@H]1[C@H](O)[C@@H](C)/C=C/C=C/C=C/C=C/C=C/C=C/C=C/[C@H](O[C@@H]2O[C@H](C)[C@@H](O)[C@H](N)[C@@H]2O)C[C@@H]2O[C@](O)(C[C@@H](O)C[C@@H](O)[C@H](O)CC[C@@H](O)C[C@@H](O)CC(=O)O[C@H]1C)C[C@H](O)[C@H]2C(=O)O [AMPHOTERICIN B] |  |  |  |  | 11 µg/mL (≈ 11.9 µM)
Cc1c(-c2cnc3ccccc3n2)c(C(=O)Nc2ccccc2)nn1-c1ccccc1 | 10 mm/mg | 10 mm/mg | 11 mm/mg | 0 mm/mg | 
CC(=O)c1c(C(=O)Nc2ccccc2)nn(-c2ccccc2)c1C | 17 mm/mg | 15 mm/mg | 21 mm/mg | 0 mm/mg | 
Cc1c(C(=O)/C=C/N(C)C)c(C(=O)Nc2ccccc2)nn1-c1ccccc1 | 14 mm/mg | 15 mm/mg | 14 mm/mg | 0 mm/mg | 
Clc1ccc(COC(Cn2ccnc2)c2ccc(Cl)cc2Cl)c(Cl)c1 (centres undefined) [MICONAZOLE] |  |  |  |  | 27.5 µg/mL (≈ 66.1 µM)
Cc1c(C(=O)CBr)c(C(=O)Nc2ccccc2)nn1-c1ccccc1 | 20 mm/mg | 16 mm/mg | 18 mm/mg | 12 mm/mg | 25 µg/mL (≈ 62.8 µM)
Cc1c(-c2ccon2)c(C(=O)Nc2ccccc2)nn1-c1ccccc1 | 13 mm/mg | 13 mm/mg | 13 mm/mg | 0 mm/mg | 
Cc1c(-c2csc(N)n2)c(C(=O)Nc2ccccc2)nn1-c1ccccc1 | 18 mm/mg | 13 mm/mg | 13 mm/mg | 0 mm/mg | 
Cc1c(-c2ccnc3nncn23)c(C(=O)Nc2ccccc2)nn1-c1ccccc1 | 13 mm/mg | 12 mm/mg | 13 mm/mg | 0 mm/mg | 
Cc1c(-c2ccccc2)nn2c(-c3c(C(=O)Nc4ccccc4)nn(-c4ccccc4)c3C)ccnc12 | 0 mm/mg | 10 mm/mg | 8 mm/mg | 0 mm/mg | 
O=C(N[C@H](CO)[C@H](O)c1ccc([N+](=O)[O-])cc1)C(Cl)Cl [CHLORAMPHENICOL] | 20 mm/mg |  | 21 mm/mg |  | 
Cc1c(C(=O)CC2C(=O)CC(C)(C)CC2=O)c(C(=O)Nc2ccccc2)nn1-c1ccccc1 | 0 mm/mg | 10 mm/mg | 11 mm/mg | 0 mm/mg | 
Cc1c(-c2cnc3sc4ccccc4n23)c(C(=O)Nc2ccccc2)nn1-c1ccccc1 | 10 mm/mg | 12 mm/mg | 12 mm/mg | 0 mm/mg | 
CN(C/C=C/C#CC(C)(C)C)Cc1cccc2ccccc12 [TERBINAFINE] |  | 10 mm/mg |  | 10 mm/mg | 
